Assay results published in ChEMBL document CHEMBL4610083, “Kendomycin Cytotoxicity against Bacterial, Fungal, and Mammalian Cells Is Due to Cation Chelation” (J Nat Prod, 2020).
The source made the active and inactive calls. The calls are words filed in the database; no cut-off is given here. Residues, ends and D or L forms follow the SMILES beside them. *: point of attachment. Cbz = O=C(OCc1ccccc1)*

Legend:
[1] = Metal chelating activity assessed as compound-Fe2+ complex formation by UV-Vis spectrophotometric analysis
How it was run: (§1)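 250 μM compound titrated with increasing metal concentrations and absorption spectra recorded. A320 measured in quadruplicate; averages fitted to a binding curve to give apparent Kapp.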

[2] = Metal chelating activity assessed as compound-Cu2+ complex formation by UV-Vis spectrophotometric analysis; how it was run: as §1
[3] = test system: Proteasome; experiment: Inhibition of proteosome in HEK293T cells assessed as reduction in UbG76V-GFP degradation at 250 nM incubated for 4 hrs by flow cytometric analysis; conditions: Homo sapiens, HEK-293T
[4] = test system: Proteasome; experiment: Inhibition of proteosome in human K562 cells assessed as reduction in UbG76V-GFP degradation at 2.5 to 10 uM incubated for 4 hrs by flow cytometric analysis
How it was run: (§2)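 K562 cells carrying a lentivirally integrated, TRE2-driven UbG76V-GFP reporter. Reporter induced with 1 μg/mL doxycycline (final) 16 h before compound. Cells treated with compound or carrier for 4 h, then GFP fluorescence measured by flow cytometry.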

[5] = test system: HCT-116; experiment: Inhibition of protein biogenesis in human HCT116 cells assessed as reduction in total protein level at 100 to 1000 nM preincubated for 30 mins followed by addition of 35S-labeled methionine/cysteine and measured after 90 mins by autoradiography; type: functional, cell-based
How it was run: (§3)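 HCT116 cells seeded at 0.5 × 10^6/well and grown 24 h at 37 °C, 5% CO2. Washed, then given compound in Met/Cys-free DMEM for 30 min at 37 °C. Pulsed with 100 μCi 35S-Met/Cys for 90 min. Total protein taken by RIPA extraction of the cell pellet; secreted protein by TCA precipitation of the medium. Gels exposed to phosphor screens and scanned.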

[6] = test system: HCT-116; experiment: Inhibition of protein biogenesis in human HCT116 cells assessed as reduction in secreted protein level at 100 to 1000 nM preincubated for 30 mins followed by addition of 35S-labeled methionine/cysteine and measured after 90 mins by autoradiography; type: functional, cell-based; how it was run: as §3
[7] = Metal chelating activity assessed as compound-Fe3+ complex formation by UV-Vis spectrophotometric analysis; how it was run: as §1
[8] = Metal chelating activity assessed as compound-calcium complex formation by UV-Vis spectrophotometric analysis
[9] = Metal chelating activity assessed as compound-[…] complex formation by UV-Vis spectrophotometric analysis
[10] = test system: Bacillus subtilis; experiment: Antibacterial activity against Bacillus subtilis assessed as reduction in microbial growth in presence of FeCl2 by serial dilution method; type: functional, organism-based
How it was run: (§4)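 Mid-log cultures in LB back-diluted to low OD; 8-point compound serial dilution added, with or without freshly prepared 0.25 mM FeCl2 or 0.25 mM CuCl2. Incubation at 37 °C with orbital shaking at 1000 rpm. Cell density read as A600, duplicate data sets, inhibition curves fitted by regression.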

[11] = test system: Saccharomyces cerevisiae; experiment: Antifungal activity against Saccharomyces cerevisiae assessed as reduction in microbial growth in presence of FeCl2; type: functional, organism-based
How it was run: (§5)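 Single-colony inhibition on solid medium, with or without 1 mM FeCl2 or 0.25 mM CuCl2 in the agar. Colonies washed off the plates with PBS and cell density read as A600. Inhibition curves fitted by regression.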

[12] = test system: HCT-116; experiment: Antiproliferative activity against human HCT116 cells assessed as reduction in cell viability incubated for 72 hrs in presence of FeCl2 by AlamarBlue assay; type: functional, cell-based
How it was run: (§6)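 HCT116 cells in McCoy's 5A with 10% FBS, seeded at 2500 cells/well. Dosed 16 h after plating, with or without 0.5 mM FeCl2 or 0.5 mM CuCl2. After 72 h, 10% resazurin added for 4 h, then fluorescence read (ex 580/em 620 nm). Viability given as % of carrier growth; curves from quadruplicate technical replicates.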

[13] = test system: Bacillus subtilis; experiment: Antibacterial activity against Bacillus subtilis assessed as reduction in microbial growth in presence of CuCl2 by serial dilution method; type: functional, organism-based; how it was run: as §4
[14] = test system: Saccharomyces cerevisiae; experiment: Antifungal activity against Saccharomyces cerevisiae assessed as reduction in microbial growth in presence of CuCl2; type: functional, organism-based; how it was run: as §5
[15] = test system: HCT-116; experiment: Antiproliferative activity against human HCT116 cells assessed as reduction in cell viability incubated for 72 hrs in presence of CuCl2 by AlamarBlue assay; type: functional, cell-based; how it was run: as §6
[16] = Binding affinity to Cu2+ ion assessed as compound-Cu2+ formation by 1H NMR spectroscopy
[17] = Binding affinity to Fe2+ ion assessed as compound-Fe2+ formation by 1H NMR spectroscopy
[18] = test system: HCT-116; experiment: Inhibition of protein biogenesis in human HCT116 cells assessed as reduction in total protein level preincubated for 30 mins followed by addition of 35S-labeled methionine/cysteine and measured after 90 mins by autoradiography; type: functional, cell-based
How it was run: (§7)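 HCT116 cells seeded at 0.5 × 10^6 per well and grown 24 h at 37 °C, 5% CO2. After two washes, compound in DMEM lacking Met/Cys was added for 30 min at 37 °C, then 100 μCi 35S-Met/Cys for a further 90 min. Secreted protein was recovered from medium by TCA precipitation, total protein by RIPA extraction of washed cells. Gels were read by phosphor screen imaging.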

[19] = test system: HCT-116; experiment: Inhibition of protein biogenesis in human HCT116 cells assessed as reduction in secreted protein level preincubated for 30 mins followed by addition of 35S-labeled methionine/cysteine and measured after 90 mins by autoradiography; type: functional, cell-based; how it was run: as §7
[20] = test system: Proteasome; experiment: Inhibition of proteosome in human K562 cells assessed as reduction in UbG76V-GFP degradation at 2 uM incubated for 4 hrs by flow cytometric analysis; how it was run: as §2

For `CC1=C2O[C@]3(O)C=C2C(=C(O)C1=O)[C@@H]1O[C@H](CC[C@H](C)/C=C(\C)C[C@@H](C)C[C@@H]3C)[C@H](C)[C@H](O)[C@H]1C`, the Activity [1] was “Dose-dependent effect”, the Kapp [1] was 19 µM and the Activity [2] was “Dose-dependent effect”. For the same compound, the Kapp [2] was 48 µM, the inhibition [3] was “inactive” and the inhibition [4] was “inactive”. For the same compound, the inhibition [5] was “inactive”, the inhibition [6] was “inactive” and the Activity [7] was “Dose-dependent effect”. The Kapp [7] was 76 µM, the Activity [8] was “inactive” and the Activity [9] was “inactive”. For the same compound, the Activity [10] was “inactive”, the Activity [11] was “inactive” and the Activity [12] was “inactive”. For the same compound, the Activity [13] was “inactive”, the Activity [14] was “inactive” and the Activity [15] was “Active”. For the same compound, the Activity [16] was “Active” and the Activity [17] was “Active”.
With `C[C@@H]1C[C@@H]([C@H](O)CC2CC(=O)NC(=O)C2)C(=O)[C@@H](C)C1` the inhibition [18] was “Active” and the inhibition [19] was “Active”.
For `CC(C)C[C@@H](C=O)NC(=O)[C@H](CC(C)C)NC(=O)[C@H](CC(C)C)NC(=O)OCc1ccccc1` (Cbz-Leu-Leu-Leu-aldehyde), the inhibition [3] was “Active” and the inhibition [20] was “Active”.
